# Hits are enriched below; roughly 3% of the tested compounds scored in any of these assays.
# beta cell repl: induces beta-cell replication in MIN6 cells | MIN6 cells proliferation, ATPlite luminescence, 48 h; cells starved in 0.2% serum; 100% = growth in 10% serum | proliferation, % at 10 µM | 330,000 compounds, 0.29% hits;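 active = compounds whose signal lies at least 3.5 SD above the mean of all wells on their plate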;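 also: 0% = DMSO-treated cells in low-serum medium and 100% = 10% serum control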
# iPSC survival up: enhancers of human iPSC single-cell survival; hiPSC single-cell survival, ATPlite luminescence; 100% = ROCK inhibitor wells, 0% = DMSO; survival enhancement, % at 20 µM; 360,000 compounds, 0.044% hits; in the data active = survival enhancement above about 18%;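 also: cells exposed to compounds for 16 hours before the ATP read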
# UBC13 inh: inhibitors of human UBC13 polyubiquitin chain formation; AID 485273; inhibition, % at 20 µM; 330,000 compounds, 0.47% hits; TR-FRET; in the data active = inhibition above about 45%, passing the limit was not always enough
# Apaf-1 inh: inhibitors of human Apaf-1 apoptosome. O14727. reconstituted apoptosome caspase-3 activity, DEVD-Rh110 fluorescence. inhibition, % at 20 µM. 330,000 compounds, 0.71% hits; active = inhibition of at least 40% at 20 µM;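 also: plate controls were DMSO wells for no effect and DEVD-CHO caspase inhibitor wells for full effect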
#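 Material: biochemical Apaf-1 apoptosome reconstitution. Medium: Hepes buffer, pH 7.5. Also added: cytochrome c activation, bis-DEVD rhodamine 110 substrate. Timing: 30 min compound preincubation, 50 min activation, room temperature. Measured by: rhodamine 110 fluorescence at Ex 480/Em 540 nm.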
# Exocytosis inh: lytic granule exocytosis inhibition; TALL-104 LAMP-1 surface exposure, flow cytometry; cells stimulated with thapsigargin and PMA; inhibition, % at 10 µM; 360,000 compounds, 0.66% hits; AID 651702;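 active = inhibition above about 55%, limit read from the data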
# MPTP block: blocks calcium-induced mitochondrial swelling. isolated mouse mitochondria, Ca2+ swelling absorbance, 30 min. inhibition, % at 10 µM. 360,000 compounds, 1.4% hits. AID 602449;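 active = inhibition of 50% or more, scaled per plate between neutral and stimulator controls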;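 also: 0% = DMSO wells given calcium and 100% = 1 mM EGTA wells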
# Granule exo CP1: blocks lytic granule exocytosis. shares compounds with Exocytosis inh. TALL-104 cells, LAMP-1 externalization, flow cytometry; stimulated with PMA plus thapsigargin. inhibition, % at 10 µM. 1,500 compounds, 11% hits; in the data active = inhibition above about 60%;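 also: 0% = stimulated vehicle wells and 100% = unstimulated wells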
# * marks the source's active call; other numbers are inactive results; . = no result shown.
SMILES,beta cell repl,iPSC survival up,UBC13 inh,Apaf-1 inh,Exocytosis inh,MPTP block,Granule exo CP1
CCOC(=O)C1CCN(C(=O)C2(NC(=O)NC3CCCCC3)CCCCC2)CC1,-1,0,-18,2,2,3,.
COc1ccc(OC)c(NC(=O)CN(Cc2ccc(F)cc2)C2CCCCC2)c1,-7,0,7,16,76*,2,-11
CCc1nccn1C(=O)c1cnn2c(C(F)F)cc(-c3ccc(C)cc3)nc12,-1,-2,7,11,89*,-1,37
Cc1cc2nc(-c3ccco3)c(Cc3cccc(Cl)c3)n2c(C)c1Br,.,-1,.,.,73*,2,2
CC1CCCCC1NC(=O)CSc1nnc(C(F)(F)F)n1C (stereo not drawn),.,-1,.,.,2,-1,.
COc1cccc(-c2nc(NC(C)(C)C)c3ccccc3n2)c1O,-6,-2,-14,27,56*,16,-11
CC(C)CC(=O)NC1(C(F)(F)F)NC(=O)N(c2ccccc2)C1=O (stereo not drawn),-1,1,-6,7,90*,-2,-4
CCOC(=O)C1CCCN(Cc2ccc(OCc3ccccc3)c(OC)c2)C1 (stereo not drawn),-2,1,-4,5,57*,1,-13
CC(=O)Nc1ccc2sn(-c3ccccc3)c(=O)c2c1,.,-3,.,.,60*,8,94*
C=CCNC(=O)CN(Cc1ccccc1)S(=O)(=O)c1ccccc1,-3,0,6,-13,-5,0,.
O=C(Nc1ccc(F)cc1)NC1(C(=O)NCc2cccs2)CCCCC1,2,-2,3,-4,-2,1,.
CCOC(=O)N1CCC(NC(=O)C2CCCN(Cc3nc(-c4ccc(CC)cc4)oc3C)C2)CC1 (stereo not drawn),-4,0,-1,17,62*,-1,-3
O=S1(=O)CC(N2CCSCC2)CN1Cc1cn(Cc2ccc(F)cc2)nn1 (stereo not drawn),.,-1,.,.,-1,0,.
Cc1ccc(Cc2c(-c3ccco3)nc3c(C)cc(Br)cn23)cc1,.,-1,.,.,36,-3,.
COc1ccc(Br)cc1CN(C)C(=O)CNC(=O)c1ccc2ccccc2c1,0,-1,2,30,58*,1,-5
O=C(Nc1ccccc1N1CCOCC1)c1cccc(Oc2ccccc2)c1,-5,-1,4,13,63*,2,-13
COc1ccc(S(=O)(=O)Nc2ccc(Cl)cn2)cc1,1,1,-1,-11,-1,0,.
CCN1C(=O)[C@H]2[C@@H](c3ccc(C)cc3)N[C@]3(CCCN(CCC(C)C)C3=O)[C@H]2C1=O,.,6,.,.,0,1,.
CN(C)S(=O)(=O)c1cccc(NC(=O)c2ccc(COc3ccccc3)cc2)c1,-5,0,-13,17,58*,5,10
CCN1CCN(CCNC(=O)c2ccc(/C=C3/Sc4ccccc4N(Cc4ccccc4C)C3=O)cc2)CC1,.,0,.,.,66*,-5,29
COc1cccc(NC(=O)CN(C)C(=O)CCN2C(=O)C3CC=CCC3C2=O)c1 (stereo not drawn),-2,0,2,0,0,0,.
Cc1cccc(S(=O)(=O)Nc2ccc(-c3nc4ccc(C)cc4s3)cc2)c1,-2,-1,-8,28,75*,5,-11
O=C(COc1ccc(-n2ccnc2)cc1)Nc1cccc(F)c1,-3,0,13,-22,-4,20,.
CCOC(=O)N1CCN(C(=O)c2cccc(S(=O)(=O)Nc3ccc(F)cc3)c2)CC1,.,0,.,.,2,0,.
CCOC(=O)N1CCN(C(=O)c2ccccc2N(Cc2ccccc2)S(=O)(=O)c2ccccc2)CC1,0,0,8,9,79*,1,-3
Cc1cccc(NC(=O)C2C(c3ccccc3)C2(Cl)Cl)c1 (stereo not drawn),-6,0,-5,14,3,15,.

# Screens from PubChem BioAssay.
